Results from article PMC8811894 (ACS Omega, 2022).
Where two headings read alike, the source gives them in different places.

Tests used:
[1] = system: A549 human lung epithelial carcinoma cells; assay: MTT cell toxicity assay; assay type: cell-based; conditions: read-out: cancer cell growth inhibition, GI50
How it was run: (§1)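 Cells were seeded at 5 × 10^3/well in medium with 10% FBS and kept at 37 °C, 5% CO2. Media: DMEM for A549 and A375; EMEM for DU145; F-12K for PC-3; McCoy's 5a for HCT-116 and SK-OV-3; RPMI-1640 + insulin 0.2 Units/mL for T-47D. Test compound came from DMSO stocks, with tubercidin as positive control. MTT at 0.5 mg/mL final was added for 2–3 h at 37 °C, then absorbance read at 570 nm. Three repeats; GI50 from sigmoidal fit.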

[2] = system: HCT-116 human colon epithelial colorectal carcinoma cells; assay: MTT cell toxicity assay; assay type: cell-based; conditions: read-out: cancer cell growth inhibition, GI50
How it was run: as §1

[3] = system: A375 human skin epithelial malignant melanoma cells; assay: MTT cell toxicity assay; assay type: cell-based; conditions: read-out: cancer cell growth inhibition, GI50
How it was run: as §1

[4] = system: SK-OV-3 human ovary ascites epithelial adenocarcinoma cells; assay: MTT cell toxicity assay; assay type: cell-based; conditions: read-out: cancer cell growth inhibition, GI50
How it was run: as §1

[5] = system: PC-3 human prostate epithelial adenocarcinoma grade IV cells; assay: MTT cell toxicity assay; assay type: cell-based; conditions: 72 h, read-out: cancer cell growth inhibition, GI50
How it was run: as §1

[6] = system: DU145 human prostate epithelial carcinoma cells; assay: MTT cell toxicity assay; assay type: cell-based; conditions: read-out: cancer cell growth inhibition, GI50
How it was run: as §1

[7] = system: T-47D human breast carcinoma cells; assay: MTT cell toxicity assay; assay type: cell-based; conditions: for GI50: 72 h, read-out: cancer cell growth inhibition, GI50; for times more potent than PrTPP: MTT test
How it was run: as §1

[8] = system: HCT-116 human colon epithelial colorectal carcinoma cells; assay: Click-iT-EdU Alexa Fluor 488 cell proliferation assay; assay type: cell-based; conditions: read-out: DNA synthesis inhibition, GI50
How it was run: (§2)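 Cells were seeded at 800/well in medium with 10% FBS under 5% CO2. HCT-116 grew in McCoy's 5a and T-47D in RPMI-1640 + insulin 0.2 Units/mL. Test compound came from DMSO stocks, with tubercidin as positive control. After 72 h, EdU was added for 2.5 h at 37 °C. Cells were fixed in 4% paraformaldehyde (30 min, RT) and stained with Hoechst 33342. Click-iT Alexa Fluor 488 reaction ran 1 h at RT in the dark. Plates were read by high-content imaging; value from sigmoidal fit.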

[9] = system: T-47D human breast carcinoma cells; assay: as above; assay type: cell-based; conditions: for GI50: 72 h, read-out: DNA synthesis inhibition, GI50; for times more potent than PrTPP: Click-iT-EdU test
How it was run: as §2

[10] = system: sea urchin embryos; assay: Phenotypic sea urchin embryo assay; assay type: in vivo, Paracentrotus lividus
[11] = system: panel of 60 human cancer cell lines; assay: NCI60 screen, SRB assay, panel mean; assay type: cell-based; conditions: for NCI60 screen mean GI, %: single-dose inhibition of cell growth at 10 μM; for GI50: Homo sapiens, read-out: NCI60 screen mean GI50
How it was run: (§3)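 Tested on the 60-line human cancer panel by sulforhodamine B assay. The dye binds cell protein under mildly acidic conditions and is extracted with basic medium; bound dye is taken as a proxy for cell mass. A single-dose test at 10 μM gives % growth inhibition; a five-dose test gives GI50.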

[12] = system: SK-MEL-5; assay: NCI60 SRB screen; assay type: cell-based, human; conditions: NCI60 single dose, SK-MEL-5 melanoma
How it was run: as §3

[13] = system: MDA-MB-468; assay: NCI60 SRB screen; assay type: cell-based, human; conditions: NCI60 single dose, MDA-MB-468 breast cancer
How it was run: as §3

Molecule	GI50 ([1]; Homo sapiens, A549, 72 h) [µM]	GI50 ([2]; Homo sapiens, HCT-116, 72 h) [µM]	GI50 ([3]; Homo sapiens, A-375, 72 h) [µM]	GI50 ([4]; Homo sapiens, SK-OV-3, 72 h) [µM]	GI50 ([5]; Homo sapiens) [µM]	GI50 ([6]; Homo sapiens, DU-145, 72 h) [µM]	GI50 ([7]; Homo sapiens, T47D) [µM]	GI50 ([8]; Homo sapiens, HCT-116, 72 h) [µM]	GI50 ([9]; Homo sapiens, T47D) [µM]	NCI60 screen mean GI, % [11] [%]	also measured
COc1cc(OCCCCCC[P+](c2ccccc2)(c2ccccc2)c2ccccc2)c(OC)c2c1OCO2.[Br-] [compound 11, {6-[(4,7-Dimethoxy-2H-1,3-benzodioxol-5-yl)oxy]hexyl}(triphenyl)phosphonium Bromide]	0.463 ± 0.042	1.95 ± 0.21	1.93 ± 0.077	24.6 ± 2	0.258 ± 0.026	20.8 ± 1.3	0.421 ± 0.013	2.83 ± 0.37	0.606 ± 0.06	–	effect on sea urchin embryo development (in words) ([10]; in vivo): moderate antiproliferative effect on the sea urchin embryos
COc1cc(COC(=O)CCCCC[P+](c2ccccc2)(c2ccccc2)c2ccccc2)c(OC)c2c1OCO2.[Br-] [compound 16, {6-[(4,7-Dimethoxy-2H-1,3-benzodioxol-5-yl)methoxy]-6-oxohexyl}(triphenyl)phosphonium Bromide]	18.5 ± 0.67	1.07 ± 0.02	3.43 ± 0.08	10.2 ± 0.19	4.18 ± 0.13	14.1 ± 0.37	0.43 ± 0.88	–	–	49.2	number of cancer cell lines with 80–100% growth inhibition ([11]; NCI60 single dose 10 μM): nine
COc1c(CCCO)cc2c(c1OC)OCO2 [4b, 3-(6,7-Dimethoxy-1,3-benzodioxol-5-yl)propan-1-ol]	> 250	> 250	> 250	> 250	> 250	> 250	> 250	> 250	> 250	0	–
COc1cc(CCCO)c(OC)c(OC)c1OC [4d, 3-(2,3,4,5-Tetramethoxyphenyl)propan-1-ol]	> 250	> 250	> 250	> 250	> 250	> 250	> 250	> 250	> 250	0	–
C=CCc1cc(OC)c2c(c1OC)OCO2 [1a, Apiol]	> 250	> 250	> 250	> 250	> 250	> 250	70.7 ± 9.9	> 250	> 250	–	–
COc1cc(CNC(=O)CCCCC[P+](c2ccccc2)(c2ccccc2)c2ccccc2)c(OC)c2c1OCO2.[Br-] [compound 17, (6-{[(4,7-Dimethoxy-2H-1,3-benzodioxol-5-yl)methyl]amino}-6-oxohexyl)(triphenyl)phosphonium Bromide]	9.96 ± 0.22	1.05 ± 0.01	2.78 ± 0.17	18.9 ± 2.86	2.15 ± 0.04	11.3 ± 0.75	0.256 ± 0.08	–	–	35.8	number of cancer cell lines with 80–100% growth inhibition ([11]; NCI60 single dose 10 μM): three
COc1cc(CCCO)c(OC)c2c1OCO2 [4a, 3-(4,7-Dimethoxy-1,3-benzodioxol-5-yl)propan-1-ol]	> 250	> 250	> 250	> 250	> 250	> 250	> 250	> 250	> 250	0	–
COc1cc(CCCO)cc2c1OCO2 [4c, 3-(7-Methoxy-1,3-benzodioxol-5-yl)propan-1-ol]	> 250	> 250	> 250	> 250	> 250	> 250	> 250	> 250	> 250	0	–
COc1c(CCC[P+](c2ccccc2)(c2ccccc2)c2ccccc2)cc2c(c1OC)OCO2.[I-] [7b, [3-(6,7-Dimethoxy-1,3-benzodioxol-5-yl)propyl](triphenyl)phosphonium Iodide]	4.64 ± 0.37	0.229 ± 0.027	0.491 ± 0.019	6.62 ± 0.13	0.555 ± 0.049	3.26 ± 0.36	0.107 ± 0.004	0.405 ± 0.036	0.118 ± 0.007	–	times more potent than PrTPP ([7]; T-47D): 22.3 times; times more potent than PrTPP ([9]; T-47D): 29.2 times; GI50 [11]: 1.58 µM
COc1cc(CCC[P+](c2ccccc2)(c2ccccc2)c2ccccc2)c(OC)c2c1OCO2.[I-] [7a, [3-(4,7-Dimethoxy-1,3-benzodioxol-5-yl)propyl](triphenyl)phosphonium Iodide]	3 ± 0.21	0.263 ± 0.033	0.627 ± 0.085	2.42 ± 0.43	0.552 ± 0.03	2.86 ± 0.4	0.089 ± 0.008	0.367 ± 0.05	0.104 ± 0.007	–	times more potent than PrTPP ([7]; T-47D): 26.9 times; times more potent than PrTPP ([9]; T-47D): 33.2 times; GI50 [11]: 1.66 µM
[3-(7-Methoxy-1,3-benzodioxol-5-yl)propyl](trimethyl)phosphonium Iodide [7c]	–	–	–	–	–	–	–	–	–	63.9	GI50 ([1]; A549, MTT assay, 72 h): 12.2 ± 0.61 µM; GI50 ([2]; HCT-116, MTT assay, 72 h): 0.331 ± 0.039 µM; GI50 ([3]; A375, MTT assay, 72 h): 1.08 ± 0.06 µM; GI50 ([4]; SK-OV-3, MTT assay, 72 h): 11 ± 1.4 µM; GI50 ([5]; PC-3, MTT assay): 0.41 ± 0.04 µM; GI50 ([6]; DU145, MTT assay, 72 h): 5.12 ± 0.66 µM; times more potent than PrTPP ([7]; T-47D): 239 times; GI50 ([7]; T-47D, MTT assay): 0.01 ± 0.0005 µM; GI50 ([8]; HCT-116, Click-iT-EdU, 72 h): 0.22 ± 0.03 µM; times more potent than PrTPP ([9]; T-47D): 138 times; GI50 ([9]; T-47D, Click-iT-EdU): 0.025 ± 0.002 µM; number of cancer cell lines with growth inhibited by more than 80% ([11]; NCI60 single dose 10 μM): 18; cleavage alteration, EC ([10]; effective threshold concentration, fertilized eggs exposed): >4 µM; effect at 10 μM (in words) [12]: lethal effect; effect at 10 μM (in words) [13]: lethal effect
